From ChEMBL document CHEMBL4680136, “Synthesis and antitumor activities investigation of a C-nucleoside analogue of ribavirin” (Eur J Med Chem, 2020)
≈ marks a conversion by molar mass, not a printed value.

Tests used:
SK-OV-3 [1] = experiment: Antiproliferative activity against human SK-OV-3 cells assessed as reduction in cell growth incubated for 4 days by trypan blue exclusion assay; type: functional, cell-based; details: SK-OV-3, 96 h
Summary of the method: (§1)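 Ovarian lines grown in RPMI-1640 glutaMAX with 10% FBS, 5% CO2, 37°C. Cells seeded at 20 000 cells/well in 24-well plates and exposed to 0, 1, 10, 20, 30 or 50 μg/mL for 7 days. Viable cells were counted daily by trypan blue exclusion. At least three independent experiments in triplicate; mean ± standard deviation.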

Huh-7 [2] = experiment: Antiproliferative activity against human HuH-7 cells assessed as reduction in cell growth at 100 uM incubated for 72 hrs by MTT assay relative to control; type: functional
[3] = Cytotoxicity against human MET5A cells assessed as effect on cell morphology at 20 ug/ml measured upto 7 days by laser scanning confocal microscopy; type: cell-based; details: 168 h, time <=7 day, dose 20 µg/ml
Summary of the method: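 Healthy mesothelial MeT-5A cells, treated or untreated, were followed over days 1, 3 and 7. Actin cytoskeleton was stained by immunofluorescence (green) and nuclei with DAPI. Morphology was examined by laser scanning confocal microscopy.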

A-431 [4] = experiment: Antiproliferative activity against human A-431 cells assessed as reduction in cell growth incubated for 72 hrs by MTT assay; type: functional, cell-based; details: A-431, 72 h
IGROV-1 [5] = experiment: Antiproliferative activity against human IGROV-1 cells assessed as reduction in cell growth incubated for 7 days by trypan blue exclusion assay; type: functional, cell-based; details: IGROV-1, 168 h; summary of the method: as §1
A-431 [6] = experiment: Antiproliferative activity against human A-431 cells assessed as reduction in cell growth at 100 uM incubated for 72 hrs by MTT assay relative to control; type: functional
SK-OV-3 [7] = experiment: Antiproliferative activity against human SK-OV-3 cells assessed as reduction in cell growth incubated for 7 days by trypan blue exclusion assay; type: functional, cell-based; details: SK-OV-3, 168 h; summary of the method: as §1
Huh-7 [8] = experiment: Antiproliferative activity against human HuH-7 cells assessed as reduction in cell growth incubated for 72 hrs by MTT assay; type: functional, cell-based; details: Huh-7, 72 h
DU-145 [9] = experiment: Antiproliferative activity against human DU-145 cells assessed as reduction in cell growth incubated for 72 hrs by MTT assay; type: functional, cell-based; details: DU-145, 72 h
MDA-MB-231 [10] = experiment: Antiproliferative activity against human MDA-MB-231 cells assessed as reduction in cell growth incubated for 72 hrs by MTT assay; type: functional, cell-based; details: MDA-MB-231, 72 h
SK-OV-3 [11] = experiment: Antiproliferative activity against human SK-OV-3 cells assessed as reduction in cell growth incubated for 3 days by trypan blue exclusion assay; type: functional, cell-based; details: SK-OV-3, 72 h; summary of the method: as §1
B16-F10 [12] = experiment: Antiproliferative activity against mouse B16-F10 cells assessed as reduction in cell growth at 100 uM incubated for 72 hrs by MTT assay relative to control; type: functional
IGROV-1 [13] = experiment: Antiproliferative activity against human IGROV-1 cells assessed as reduction in cell growth incubated for 3 days by trypan blue exclusion assay; type: functional, cell-based; details: IGROV-1, 72 h; summary of the method: as §1
C6 [14] = experiment: Antiproliferative activity against rat C6 cells assessed as reduction in cell growth incubated for 72 hrs by MTT assay; type: functional, cell-based; details: C6, 72 h
C6 [15] = experiment: Antiproliferative activity against rat C6 cells assessed as reduction in cell growth at 100 uM incubated for 72 hrs by MTT assay relative to control; type: functional
Caco-2 [16] = experiment: Antiproliferative activity against human CaCo-2 cells assessed as reduction in cell growth at 100 uM incubated for 72 hrs by MTT assay relative to control; type: functional
Caco-2 [17] = experiment: Antiproliferative activity against human CaCo-2 cells assessed as reduction in cell growth incubated for 72 hrs by MTT assay; type: functional, cell-based; details: Caco-2, 72 h
IGROV-1 [18] = experiment: Antiproliferative activity against human IGROV-1 cells assessed as reduction in cell growth incubated for 4 days by trypan blue exclusion assay; type: functional, cell-based; details: IGROV-1, 96 h; summary of the method: as §1
MDA-MB-435 [19] = experiment: Antiproliferative activity against human MDA-MB-435 cells assessed as reduction in cell growth at 100 uM incubated for 72 hrs by MTT assay relative to control; type: functional
SNB-75 [20] = experiment: Antiproliferative activity against human SNB-75 cells assessed as reduction in cell growth incubated for 72 hrs by MTT assay; type: functional, cell-based; details: SNB-75, 72 h
MDA-MB-435 [21] = experiment: Antiproliferative activity against human MDA-MB-435 cells assessed as reduction in cell growth incubated for 72 hrs by MTT assay; type: functional, cell-based; details: MDA-MB-435, 72 h
B16-F10 [22] = experiment: Antiproliferative activity against mouse B16-F10 cells assessed as reduction in cell growth incubated for 72 hrs by MTT assay; type: functional, cell-based; details: B16-F10, 72 h
MDA-MB-231 [23] = experiment: Antiproliferative activity against human MDA-MB-231 cells assessed as reduction in cell growth at 100 uM incubated for 72 hrs by MTT assay relative to control; type: functional
DU-145 [24] = experiment: Antiproliferative activity against human DU-145 cells assessed as reduction in cell growth at 100 uM incubated for 72 hrs by MTT assay relative to control; type: functional
SNB-75 [25] = experiment: Antiproliferative activity against human SNB-75 cells assessed as reduction in cell growth at 100 uM incubated for 72 hrs by MTT assay relative to control; type: functional
[26] = Toxicity in Swiss mouse assessed as death rate at 5 to 100 mg/kg, ip observed after 24 hrs; type: organism-based; details: in vivo, dose 5-100 mg/kg, read-out: Activity
Summary of the method: (§2)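 Male 6-week-old Swiss mice, acclimatized 5-7 days, randomized into seven groups of 3. Single intraperitoneal injection at 5, 10, 25, 50, 75 or 100 mg/kg; controls housed alike without injection. Mice were monitored over the first 24 h, then daily for 7 days, recording mortality and behaviour.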

[27] = Toxicity in Swiss mouse assessed as death rate at 5 to 100 mg/kg, ip observed after 7 days; type: organism-based; details: in vivo, dose 5-100 mg/kg, time 7 day, read-out: Activity; summary of the method: as §2
[28] = Toxicity in Swiss mouse assessed as effect on body weight at 5 to 100 mg/kg, ip observed after 7 days; type: organism-based; details: in vivo, 168 h, dose 5-100 mg/kg, time 7 day
[29] = Toxicity in Swiss mouse assessed as effect on behaviour at 5 to 100 mg/kg, ip observed after 7 days; type: organism-based; details: in vivo, 168 h, dose 5-100 mg/kg, time 7 day
Summary of the method: (§3)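 Male 6-week-old Swiss mice were acclimatized 5-7 days and randomised into seven groups of 3. Six groups got a single i.p. injection at 5, 10, 25, 50, 75 or 100 mg/kg; controls were uninjected. Mice were monitored over the first 24 h, then daily for 7 days, recording mortality and behaviour.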

[30] = Toxicity in Swiss mouse assessed as abnormal behavior at 5 to 100 mg/kg, ip observed after 24 hrs; type: organism-based; details: in vivo, dose 5-100 mg/kg; summary of the method: as §3
[31] = Toxicity in Swiss mouse assessed as systemic signs at 5 to 100 mg/kg, ip observed after 7 days; type: organism-based; details: in vivo, 168 h, dose 5-100 mg/kg, time 7 day
[32] = Cytotoxicity against human MET5A cells assessed as effect on cell morphology at 50 ug/ml measured upto 7 days by laser scanning confocal microscopy; type: cell-based; details: 168 h, time <=7 day, dose 50 µg/ml
Summary of the method: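 MeT-5A mesothelial cells, untreated or treated up to 50 μg/mL, were stained for actin cytoskeleton by immunofluorescence with DAPI-counterstained nuclei. Morphology was examined by laser scanning confocal microscopy on days 1, 3 and 7.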

[33] = Toxicity in Swiss mouse assessed as effect on food consumption at 5 to 100 mg/kg, ip observed after 7 days; type: organism-based; details: in vivo, 168 h, dose 5-100 mg/kg, time 7 day
[34] = Toxicity in Swiss mouse assessed as abnormal appearance at 5 to 100 mg/kg, ip observed after 24 hrs; type: organism-based; details: in vivo, dose 5-100 mg/kg

SMILES | IC50 (SK-OV-3 [1]) | inhibition at 100 µM (Huh-7 [2]) | Activity [3] | IC50 (A-431 [4]) | IC50 (IGROV-1 [5]) | inhibition at 100 µM (A-431 [6]) | IC50 (SK-OV-3 [7]) | IC50 (Huh-7 [8]) | IC50 (DU-145 [9]) | IC50 (MDA-MB-231 [10]) | IC50 (SK-OV-3 [11]) | inhibition at 100 µM (B16-F10 [12]) | IC50 (IGROV-1 [13]) | IC50 (C6 [14]) | inhibition at 100 µM (C6 [15]) | inhibition at 100 µM (Caco-2 [16]) | IC50 (Caco-2 [17]) | IC50 (IGROV-1 [18]) | inhibition at 100 µM (MDA-MB-435 [19]) | IC50 (SNB-75 [20]) | also measured
NC(=O)c1ncn([C@@H]2O[C@H](CO)[C@@H](O)[C@H]2O)n1 [RIBAVIRIN] | 10 µg/mL (≈ 40.9 µM) | 60% | Non-Toxic | 3.18 µM | 16 µg/mL (≈ 65.5 µM) | 70% | 10 µg/mL (≈ 40.9 µM) | 53.7 µM | > 100 µM | > 100 µM | 9 µg/mL (≈ 36.9 µM) | 80% | 25 µg/mL (≈ 102 µM) | 13.5 µM | 75% | 60% | 34.5 µM | 21 µg/mL (≈ 86 µM) | 50% | 18.5 µM | IC50 (MDA-MB-435 [21]): 38.3 µM; IC50 (B16-F10 [22]): 3.5 µM; inhibition at 100 µM (MDA-MB-231 [23]): 40%; inhibition at 100 µM (DU-145 [24]): 50%; inhibition at 100 µM (SNB-75 [25]): 70%
NC(=O)c1n[nH]nc1[C@@H]1O[C@H](CO)[C@@H](O)[C@H]1O | 25.5 µg/mL (≈ 104 µM) | 60% | Non-Toxic | 0.58 µM | 23.8 µg/mL (≈ 97.5 µM) | 80% | 19 µg/mL (≈ 77.8 µM) | 22.2 µM | 2.14 µM | 9.59 µM | 24.5 µg/mL (≈ 100 µM) | 80% | 23 µg/mL (≈ 94.2 µM) | 2.15 µM | 85% | 90% | 8.05 µM | 22.8 µg/mL (≈ 93.4 µM) | 80% | 9.38 µM | mortality at 24 h [26]: 0%; mortality at 168 h [27]: 0%; Activity [28]: Non-Toxic; Activity [29]: Non-Toxic; Activity [30]: Non-Toxic; Activity [31]: Non-Toxic; Activity [32]: Non-Toxic; IC50 (MDA-MB-435 [21]): 1.9 µM; Activity [33]: Non-Toxic; IC50 (B16-F10 [22]): 1.52 µM; inhibition at 100 µM (MDA-MB-231 [23]): 80%; Activity [34]: Non-Toxic; inhibition at 100 µM (DU-145 [24]): 85%; inhibition at 100 µM (SNB-75 [25]): 70%
